In ChEMBL document CHEMBL3085625, “Synthesis, biological evaluation and molecular modeling studies of some novel thiazolidinediones with triazole ring” (Eur J Med Chem, 2013):
Converted amounts (≈) assume the structure as drawn.

Experiments:
MCF7 = assay: Cytotoxicity against human MCF7 cells after 24 hrs by MTT assay; assay type: functional, cell-based; conditions: MCF7, 24 h
Outline: (§1)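 MTT read-out: viable-cell mitochondrial dehydrogenase reduces tetrazolium to formazan, which is dissolved in DMSO and read at 570 nm. IC50 reported in μg/ml. Doxorubicin serves as positive control.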

[1] = Inhibition of alpha-glucosidase (unknown origin) using p-nitrophenyl-alpha-D-glucopyranoside as substrate assessed as p-nitrophenol formation incubated for 5 mins prior to substrate addition measured after 5 mins by spectrophotometry
Outline: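 Test samples (5 mg/mL DMSO stock) in 100 mM phosphate buffer pH 6.8 preincubated 5 min with yeast α-glucosidase (0.76 U/mL) or crude rat intestinal enzyme (supernatant of sonicated acetone powder in saline, centrifuged). Then 5 mM p-nitrophenyl-α-D-glucopyranoside added; p-nitrophenol read at 405 nm after 5 min. Sample blanks without substrate; DMSO controls. Inhibition = (1−B/A)×100. Triplicate; IC50 by regression of mean inhibition.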

[2] = Cytotoxicity against human IMR32 cells after 24 hrs by MTT assay; assay type: functional, cell-based; conditions: IMR-32, 24 h; outline: as §1
HepG2 = assay: Cytotoxicity against human HepG2 cells after 24 hrs by MTT assay; assay type: functional, cell-based; conditions: HepG2, 24 h; outline: as §1

Row | Structure (SMILES) | IC50 (MCF7) [µg/mL] | IC50 [1] [µg/mL] | IC50 [2] [µg/mL] | IC50 (HepG2) [µg/mL]
1 | O=C1S/C(=C\c2ccc3c(c2)OCO3)C(=O)N1Cc1cn(-c2ccc(Cl)c(F)c2)nn1 | > 100 | > 100 | > 100 | > 100
2 | COc1ccc(C)cc1-n1cc(CN2C(=O)S/C(=C\c3ccc4c(c3)OCO4)C2=O)nn1 | 34 (≈ 75.5 µM) | > 100 | 52.6 (≈ 117 µM) | 45 (≈ 99.9 µM)
3 | O=C1S/C(=C\c2ccc3c(c2)OCO3)C(=O)N1Cc1cn(CCc2ccccc2)nn1 | 30 (≈ 69 µM) | 0.3 (≈ 0.69 µM) | 52.6 (≈ 121 µM) | 31 (≈ 71.4 µM)
4 | CCCCCCn1cc(CN2C(=O)S/C(=C\c3ccc4c(c3)OCO4)C2=O)nn1 | 43 (≈ 104 µM) | > 100 | 77.6 (≈ 187 µM) | 67 (≈ 162 µM)
5 | O=C1S/C(=C\c2ccc3c(c2)OCO3)C(=O)N1Cc1cn(-c2ccc(F)cc2)nn1 | 96.2 (≈ 227 µM) | > 100 | > 100 | > 100
6 | O=C1S/C(=C\c2ccc3c(c2)OCO3)C(=O)N1Cc1cn(-c2ccc(Cl)cc2)nn1 | > 100 | 33.6 (≈ 76.2 µM) | > 100 | > 100
7 | O=C1S/C(=C\c2ccc3c(c2)OCO3)C(=O)N1Cc1cn(-c2ccccc2Cl)nn1 | 87 (≈ 197 µM) | 40 (≈ 90.7 µM) | > 100 | > 100
8 | O=C1S/C(=C\c2ccc3c(c2)OCO3)C(=O)N1Cc1cn(-c2ccccc2[N+](=O)[O-])nn1 | > 100 | 0.1 (≈ 0.222 µM) | > 100 | > 100
9 | CC(C)c1ccc(-n2cc(CN3C(=O)S/C(=C\c4ccc5c(c4)OCO5)C3=O)nn2)cc1 | 78 (≈ 174 µM) | 0.3 (≈ 0.669 µM) | 97.5 (≈ 217 µM) | 66 (≈ 147 µM)
10 | Cc1ccc(-n2cc(CN3C(=O)S/C(=C\c4ccc5c(c4)OCO5)C3=O)nn2)cc1 | > 100 | 75.5 (≈ 180 µM) | > 100 | > 100
11 | O=C1S/C(=C\c2ccc3c(c2)OCO3)C(=O)N1Cc1cn(-c2ccc(F)c(F)c2)nn1 | > 100 | > 100 | > 100 | > 100
12 | C[C@H]1O[C@H](O[C@H]2[C@H](O)[C@@H](O)[C@@H](O[C@H]3[C@H](O)[C@@H](O)C(O)O[C@@H]3CO)O[C@@H]2CO)[C@H](O)[C@@H](O)[C@@H]1N[C@H]1C=C(CO)[C@@H](O)[C@H](O)[C@H]1O (some centres not stated) [ACARBOSE] | – | 12.5 (≈ 19.4 µM) | – | –
13 | COc1cccc2c1C(=O)c1c(O)c3c(c(O)c1C2=O)C[C@@](O)(C(=O)CO)C[C@@H]3O[C@H]1C[C@H](N)[C@H](O)[C@H](C)O1 [DOXORUBICIN] | – | – | 0.8 (≈ 1.47 µM) | 0.6 (≈ 1.1 µM)
